The source made the active and inactive calls.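 The calls were made as follows, unless noted: active = Her2 level under about 52% in both replicate screens, with viability over 70% of control (limit read from the data); inconclusive = Her2 under the limit in one screen only, or viability under 70%; inactive = Her2 level above the set limit.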
How the values were obtained:
[1] = Her2 expression decrease, cell viability multiplex – SKBR3 breast tumor cells, AlphaScreen, ATP viability, primary screen (AID 461); conditions: SKBR3 Her2 protein level, 18-24 h, measured here: SKBR3 viability, ATP luminescence, at 10 µM;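 as to Her2 level: lower value means less Her2 protein in the cells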;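 as to viability: percent of carrier control wells set as 100% viability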
[2] = biological target: Receptor tyrosine-protein kinase erbB-2 (Homo sapiens) (UniProt P04626); test: as above; conditions: 18-24 h, at 10 µM, stronger effect = lower value
[3] = reduced viability of SK-BR-3 breast cancer cells – cell-based, 24 h, human, pilot screen (AID 572;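 active = viability at or below 10% of carrier control in both of two separate runs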;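 also: compound exposure lasted between 18 and 24 h rather than exactly 24 h; 100% = carrier-treated control wells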); conditions: SK-BR-3 viability, CellTiter-Glo luminescence, at 10 µM, stronger effect = lower value
[4] = HUVEC growth inhibition – cell-based, human, primary screen (AID 575;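 active = viability at or below 30% in both replicate assays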;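 also: 100% = median of untreated cell wells with 0.1% DMSO on each plate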); conditions: HUVEC proliferation, CellTiter-Glo luminescence, 72 h; at 10 µM; stronger effect = lower value
In short: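 System: primary human umbilical vein endothelial cells; Quantity: 1250 endothelial cells in each well; Buffer or medium: supplemented EBM, 2% fetal bovine serum; Doses: one dose, 10 µM final, 0.1% DMSO; Incubation: 72 h compound incubation; Technique: ATP-based CellTiter-Glo luminescent read; Evaluation: percent of median DMSO-control luminescence; Controls: vehicle and MePR control wells.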

[5] = H69AR cell proliferation blockers – human, duplicate replicates, primary screen (AID 580;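 active = viability at or under a set limit in both replicates, limit being median viability minus 3 SD, cut at about 48% in these data, passing the limit was not always enough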;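 also: 100% = mean luminescence of untreated wells and 0% = no signal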); conditions: H69AR lung tumor cells viability, ATP luminescence, 72 h; at 10 µM; stronger effect = lower value
[6] = MRP1 drug-resistance reversers in H69AR cells – cell-based, doxorubicin co-treatment, pilot screen (AID 601;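 active = viability loss from added drug above about 55%, and viability with drug at most 40%, in both replicates, limit read from the data, passing the limit was not always enough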); conditions: CellTiter-Glo, 72 h, at 10 µM; for differential viability (reversal): stronger effect = higher value
[7] = yeast transport mutant growth inhibition pilot in 384-well plates, post-Golgi transport modulator project (AID 636; in the data active = inhibition above about 31%); conditions: absorbance 615 nm, about 18 h, stronger effect = higher value
[8] = growth suppression of yeast trafficking mutant, preliminary HTS, modulators of trafficking downstream of Golgi apparatus project, 1536-format plate, OD 615 nm (AID 637; in the data active = inhibition above about 30%); conditions: yeast transport mutant growth, absorbance 615 nm, 18 h; stronger effect = higher value
[9] = H69AR cells + 2 uM doxorubicin, measured here: viability with 2 uM doxorubicin, stronger effect = lower value
[10] = H69AR cells, compound alone cytotoxicity

Receptor tyrosine-protein kinase erbB-2 (Homo sapiens), sequence (P04626 whole entry, looked up): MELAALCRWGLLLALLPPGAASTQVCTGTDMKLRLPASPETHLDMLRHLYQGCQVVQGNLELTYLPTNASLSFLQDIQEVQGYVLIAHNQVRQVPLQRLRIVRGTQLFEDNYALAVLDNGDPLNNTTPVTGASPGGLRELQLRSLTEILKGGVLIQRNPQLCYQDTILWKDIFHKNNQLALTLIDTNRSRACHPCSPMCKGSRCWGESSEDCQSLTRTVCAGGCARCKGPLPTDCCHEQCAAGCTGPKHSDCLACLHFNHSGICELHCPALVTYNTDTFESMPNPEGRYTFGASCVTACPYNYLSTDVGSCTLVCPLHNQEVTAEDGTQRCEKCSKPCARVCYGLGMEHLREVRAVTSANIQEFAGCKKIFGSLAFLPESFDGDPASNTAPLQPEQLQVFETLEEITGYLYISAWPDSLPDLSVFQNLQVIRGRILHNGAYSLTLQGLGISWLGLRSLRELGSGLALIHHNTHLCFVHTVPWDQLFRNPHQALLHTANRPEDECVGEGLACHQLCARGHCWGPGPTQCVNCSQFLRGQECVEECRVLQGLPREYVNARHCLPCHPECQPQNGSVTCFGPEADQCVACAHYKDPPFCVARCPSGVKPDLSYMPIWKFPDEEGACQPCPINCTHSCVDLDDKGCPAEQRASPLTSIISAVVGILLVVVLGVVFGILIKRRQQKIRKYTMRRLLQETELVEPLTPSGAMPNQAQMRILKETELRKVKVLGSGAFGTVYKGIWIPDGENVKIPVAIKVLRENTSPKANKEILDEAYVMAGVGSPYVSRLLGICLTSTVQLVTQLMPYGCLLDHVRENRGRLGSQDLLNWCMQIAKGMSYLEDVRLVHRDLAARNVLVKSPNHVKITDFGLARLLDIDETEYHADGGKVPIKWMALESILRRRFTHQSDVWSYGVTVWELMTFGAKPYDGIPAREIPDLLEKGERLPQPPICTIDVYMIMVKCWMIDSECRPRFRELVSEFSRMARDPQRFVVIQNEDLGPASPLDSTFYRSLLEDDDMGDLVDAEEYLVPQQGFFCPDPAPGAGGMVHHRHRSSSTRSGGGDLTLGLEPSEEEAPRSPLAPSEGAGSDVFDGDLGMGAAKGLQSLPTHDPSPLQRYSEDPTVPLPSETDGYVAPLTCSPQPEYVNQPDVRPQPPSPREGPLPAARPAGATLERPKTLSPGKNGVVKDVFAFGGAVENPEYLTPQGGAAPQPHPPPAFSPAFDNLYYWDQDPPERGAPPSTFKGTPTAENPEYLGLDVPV

| Structure (SMILES) | viability [1] [%] | Her2 level [2] | viability [3] | viability [4] | viability [5] | differential viability (reversal) ([6]; H69AR cells + 2 uM doxorubicin) | viability [6, 9] [%] | viability [6, 10] [%] | inhibition [7] | inhibition [8] |
| --- | --- | --- | --- | --- | --- | --- | --- | --- | --- | --- |
| Cc1nc(SCC(=O)N2CCC(C(N)=O)CC2)n[nH]1 | 94.5 | 108% (inactive) | 94.5% (inactive) | 109% (inactive) | 95.5% (inactive) | 3.98% (inactive) | 91.6 | 95.5 | -6.32% (inactive) | 1.45% (inactive) |
| CC(=O)c1ccc(-c2nc3ccccc3n2C)o1 | 104 | 81% (inactive) | 104% (inactive) | 96.7% (inactive) | 72.7% (inactive) | 3.04% (inactive) | 69.6 | 72.7 | -6.8% (inactive) | -1.9% (inactive) |
| CC1CCN(S(=O)(=O)c2cn(CC(=O)N3CCN(C)CC3)c(=O)c3ccccc23)CC1 | 122 | 97% (inactive) | 122% (inactive) | 104% (inactive) | 97.4% (inactive) | 0.39% (inactive) | 97 | 97.4 | -1.69% (inactive) | -7.46% (inactive) |
| Cc1cccc(OCCCc2c(C)n[nH]c2C)c1 | 102 | 118% (inactive) | 102% (inactive) | 121% (inactive) | 98.7% (inactive) | 20.4% (inactive) | 78.4 | 98.7 | 5.32% (inactive) | -8% (inactive) |
| CCOC(=O)C1=C(O)C(=O)N(c2ccc(S(N)(=O)=O)cc2)C1c1ccccc1 (stereo not given) | 97.5 | 110% (inactive) | 97.5% (inactive) | 96.7% (inactive) | 96.7% (inactive) | 1.46% (inactive) | 95.2 | 96.7 | -6.53% (inactive) | -6.23% (inactive) |
| CCOCCCNC(=O)CS(=O)(=O)Cc1nc(-c2cccc(OC)c2)oc1C | 128 | 92% (inactive) | 128% (inactive) | 88.4% (inactive) | 84% (inactive) | -3.73% (inactive) | 87.8 | 84 | -4.81% (inactive) | 5.24% (inactive) |
| COc1ccc(C(CC(=O)O)NC(=O)c2ccccc2)cc1OC (stereo not given) | 110 | 101% (inactive) | 110% (inactive) | 94.6% (inactive) | 83.6% (inactive) | -6.46% (inactive) | 90.1 | 83.6 | 0.78% (inactive) | -6.33% (inactive) |
| CCc1ccc2nc(NC(=O)CSCc3c(C)noc3C)sc2c1 | 88.5 | 110% (inactive) | 88.5% (inactive) | 52.5% (inactive) | 87.2% (inactive) | -10.5% (inactive) | 97.6 | 87.2 | -0.67% (inactive) | -7.54% (inactive) |
| CCOCCCn1c(=S)[nH]c2cc3c(cc2c1=O)OCO3 | 99 | 102% (inactive) | 99% (inactive) | 96.3% (inactive) | 97.6% (inactive) | 4.13% (inactive) | 93.4 | 97.6 | -3.38% (inactive) | -2.79% (inactive) |
| Cc1cc(OCC(O)CN2CCN(CCO)CC2)ccc1C(C)C (stereo not given) | 86.5 | 96% (inactive) | 86.5% (inactive) | 101% (inactive) | 95.3% (inactive) | 10.5% (inactive) | 84.8 | 95.3 | -2.21% (inactive) | -1.67% (inactive) |
| CC(C)CC(c1nnnn1C1CCCC1)N1CCN(c2ccccc2F)CC1 (stereo not given) | 92.5 | 94% (inactive) | 92.5% (inactive) | 103% (inactive) | 84.2% (inactive) | -7.72% (inactive) | 91.9 | 84.2 | -6.32% (inactive) | 10.7% (inactive) |
| O=C(CSc1nnc(-c2c[nH]c3ccccc23)o1)N(Cc1ccccc1)c1ccc(F)cc1 | 100 | 102% (inactive) | 100% (inactive) | 65.9% (inactive) | 82.4% (inactive) | -14.3% (inactive) | 96.6 | 82.4 | 2.53% (inactive) | 7.7% (inactive) |
| COc1ccccc1NC(=O)c1nnn(CC(=O)Nc2ccccc2)c1N | 106 | 81% (inactive) | 106% (inactive) | 70.5% (inactive) | 90.7% (inactive) | -6.95% (inactive) | 97.6 | 90.7 | -5.47% (inactive) | -1.31% (inactive) |
| COc1cccc(NC(=O)N2CCN(C(=O)C(Cc3ccc(OC)c(OC)c3)NC(C)=O)CC2)c1 (stereo not given) | 97 | 124% (inactive) | 97% (inactive) | 91.1% (inactive) | 90.7% (inactive) | 2.21% (inactive) | 88.5 | 90.7 | -4.62% (inactive) | -7.5% (inactive) |
| CCNc1nc(OC)nc(Oc2ccc(=O)n(-c3ccccc3)n2)n1 | 96 | 86.5% (inactive) | 96% (inactive) | 106% (inactive) | 96.4% (inactive) | 10.6% (inactive) | 85.8 | 96.4 | -8.51% (inactive) | 2% (inactive) |
| Cc1cc2nc3c(nc2cc1C)C1(C(=O)O)CCC3(C)C1(C)C (stereo not given) | 103 | 95.5% (inactive) | 103% (inactive) | 99.9% (inactive) | 95.3% (inactive) | -0.805% (inactive) | 96.1 | 95.3 | 0% (inactive) | -2.3% (inactive) |
| Cc1ccc(NC(=O)CCN2CCc3ccccc3C2)cc1 | 91.5 | 92.5% (inactive) | 91.5% (inactive) | 109% (inactive) | 99.7% (inactive) | -0.975% (inactive) | 101 | 99.7 | -5.21% (inactive) | -4.92% (inactive) |
| Cc1ccccc1NC(=O)c1c(F)c(F)c(F)c(F)c1F | 90.5 | 98% (inactive) | 90.5% (inactive) | 103% (inactive) | 88.9% (inactive) | 2.94% (inactive) | 86 | 88.9 | -5.13% (inactive) | 4.1% (inactive) |
| Cc1ccc(C)c(-n2c(CNC(=O)c3ccco3)nnc2SCC(=O)Nc2nnc(C)s2)c1 | 100 | 94% (inactive) | 100% (inactive) | 104% (inactive) | 96.6% (inactive) | 5.91% (inactive) | 90.7 | 96.6 | -5.6% (inactive) | 3.5% (inactive) |
| O=C(Nc1ccccc1C(=O)NCC1CCCO1)c1ccco1 (stereo not given) | 110 | 89% (inactive) | 110% (inactive) | 97.9% (inactive) | 98.7% (inactive) | -1.63% (inactive) | 100 | 98.7 | -1.71% (inactive) | -5.71% (inactive) |
| CCOc1ccc(S(=O)(=O)Nc2ccccc2C(=O)Nc2ccccc2N2CCOCC2)cc1 | 104 | 97.5% (inactive) | 104% (inactive) | 74.5% (inactive) | 93.4% (inactive) | 2.71% (inactive) | 90.7 | 93.4 | -6.67% (inactive) | 3.06% (inactive) |
| CN1CCN(C(c2cccc(C(F)(F)F)c2)c2nnnn2C(C)(C)C)CC1 (stereo not given) | 94.5 | 86.5% (inactive) | 94.5% (inactive) | 102% (inactive) | 91.5% (inactive) | 1.82% (inactive) | 89.7 | 91.5 | -4.8% (inactive) | 0.82% (inactive) |
| Cc1ccccc1CNS(=O)(=O)c1ccc2c(c1)OCCO2 | 95.5 | 104% (inactive) | 95.5% (inactive) | 83.6% (inactive) | 109% (inactive) | 17.3% (inactive) | 92 | 109 | -5.47% (inactive) | -6.77% (inactive) |
| O=C(O)c1c[nH]c2ccc(S(=O)(=O)N3CCN(c4ccc(F)cc4)CC3)cc2c1=O | 93.5 | 124% (inactive) | 93.5% (inactive) | 91.6% (inactive) | 93.7% (inactive) | 10.9% (inactive) | 82.8 | 93.7 | 0.53% (inactive) | -6.45% (inactive) |
| CCC(C(=O)OCC(=O)Nc1c(C)n(C)n(-c2ccccc2)c1=O)c1ccccc1 (stereo not given) | 109 | 83% (inactive) | 109% (inactive) | 117% (inactive) | 87.7% (inactive) | 6.61% (inactive) | 81.1 | 87.7 | -4.66% (inactive) | -4.76% (inactive) |
| COc1ccccc1Cn1nnc2c(=O)[nH]c(C3CCN(C(=O)c4ccccc4Cl)CC3)nc21 | 93 | 95.5% (inactive) | 93% (inactive) | 102% (inactive) | 82.2% (inactive) | 54.1% (inactive) | 28.1 | 82.2 | -3.64% (inactive) | 0.48% (inactive) |
| COc1ccc(CCNC(=O)CSc2nncn2N)cc1OC | 93.5 | 80.5% (inactive) | 93.5% (inactive) | 109% (inactive) | 96.4% (inactive) | 8% (inactive) | 88.4 | 96.4 | -2.11% (inactive) | -3.5% (inactive) |
| CSc1ccc(Cn2nnc(C(=O)NCc3ccccc3)c2N)cc1 | 96.5 | 91.5% (inactive) | 96.5% (inactive) | 76.4% (inactive) | 103% (inactive) | 0.465% (inactive) | 103 | 103 | -1.87% (inactive) | 0.16% (inactive) |
